Calls of active or inactive are those of the source. The rule behind the calls is not given here.
Legend:
K562 = test: Growth inhibition of human K562 cells after 48 hrs by sulforhodamine B dye-based spectrophotometric assay; assay type: functional; conditions: K562, 48 h
HT-29 [1] = test: Growth inhibition of human HT-29 cells after 48 hrs by sulforhodamine B dye-based spectrophotometric assay; assay type: functional; conditions: HT-29, 48 h
NCI/ADR-RES = test: Growth inhibition of human NCI-ADR-RES cells after 48 hrs by sulforhodamine B dye-based spectrophotometric assay; assay type: functional
786-0 = test: Growth inhibition of human 786-0 cells after 48 hrs by sulforhodamine B dye-based spectrophotometric assay; assay type: functional; conditions: 786-0, 48 h
U-251 = test: Growth inhibition of human U251 cells after 48 hrs by sulforhodamine B dye-based spectrophotometric assay; assay type: functional; conditions: U-251, 48 h
MCF7 = test: Growth inhibition of human MCF7 cells after 48 hrs by sulforhodamine B dye-based spectrophotometric assay; assay type: functional; conditions: MCF7, 48 h
NCI-H460 = test: Growth inhibition of human NCI-H460 cells after 48 hrs by sulforhodamine B dye-based spectrophotometric assay; assay type: functional; conditions: NCI-H460, 48 h
OVCAR-3 = test: Growth inhibition of human OVCAR3 cells after 48 hrs by sulforhodamine B dye-based spectrophotometric assay; assay type: functional; conditions: OVCAR-3, 48 h
[2] = Growth inhibition of human HaCaT cells after 48 hrs by sulforhodamine B dye-based spectrophotometric assay; assay type: cell-based
[3] = biological target: DNA topoisomerase 2-alpha (Homo sapiens) (UniProt P11388); test: Inhibition of recombinant human topoisomerase-2alpha assessed as reducton in relaxation of supercoiled pUC19 DNA at 50 to 100 uM after 30 mins by ethidium bromide staining-based gel electrophoresis assay
DNA topoisomerase 2-alpha (Homo sapiens), sequence (P11388 whole entry): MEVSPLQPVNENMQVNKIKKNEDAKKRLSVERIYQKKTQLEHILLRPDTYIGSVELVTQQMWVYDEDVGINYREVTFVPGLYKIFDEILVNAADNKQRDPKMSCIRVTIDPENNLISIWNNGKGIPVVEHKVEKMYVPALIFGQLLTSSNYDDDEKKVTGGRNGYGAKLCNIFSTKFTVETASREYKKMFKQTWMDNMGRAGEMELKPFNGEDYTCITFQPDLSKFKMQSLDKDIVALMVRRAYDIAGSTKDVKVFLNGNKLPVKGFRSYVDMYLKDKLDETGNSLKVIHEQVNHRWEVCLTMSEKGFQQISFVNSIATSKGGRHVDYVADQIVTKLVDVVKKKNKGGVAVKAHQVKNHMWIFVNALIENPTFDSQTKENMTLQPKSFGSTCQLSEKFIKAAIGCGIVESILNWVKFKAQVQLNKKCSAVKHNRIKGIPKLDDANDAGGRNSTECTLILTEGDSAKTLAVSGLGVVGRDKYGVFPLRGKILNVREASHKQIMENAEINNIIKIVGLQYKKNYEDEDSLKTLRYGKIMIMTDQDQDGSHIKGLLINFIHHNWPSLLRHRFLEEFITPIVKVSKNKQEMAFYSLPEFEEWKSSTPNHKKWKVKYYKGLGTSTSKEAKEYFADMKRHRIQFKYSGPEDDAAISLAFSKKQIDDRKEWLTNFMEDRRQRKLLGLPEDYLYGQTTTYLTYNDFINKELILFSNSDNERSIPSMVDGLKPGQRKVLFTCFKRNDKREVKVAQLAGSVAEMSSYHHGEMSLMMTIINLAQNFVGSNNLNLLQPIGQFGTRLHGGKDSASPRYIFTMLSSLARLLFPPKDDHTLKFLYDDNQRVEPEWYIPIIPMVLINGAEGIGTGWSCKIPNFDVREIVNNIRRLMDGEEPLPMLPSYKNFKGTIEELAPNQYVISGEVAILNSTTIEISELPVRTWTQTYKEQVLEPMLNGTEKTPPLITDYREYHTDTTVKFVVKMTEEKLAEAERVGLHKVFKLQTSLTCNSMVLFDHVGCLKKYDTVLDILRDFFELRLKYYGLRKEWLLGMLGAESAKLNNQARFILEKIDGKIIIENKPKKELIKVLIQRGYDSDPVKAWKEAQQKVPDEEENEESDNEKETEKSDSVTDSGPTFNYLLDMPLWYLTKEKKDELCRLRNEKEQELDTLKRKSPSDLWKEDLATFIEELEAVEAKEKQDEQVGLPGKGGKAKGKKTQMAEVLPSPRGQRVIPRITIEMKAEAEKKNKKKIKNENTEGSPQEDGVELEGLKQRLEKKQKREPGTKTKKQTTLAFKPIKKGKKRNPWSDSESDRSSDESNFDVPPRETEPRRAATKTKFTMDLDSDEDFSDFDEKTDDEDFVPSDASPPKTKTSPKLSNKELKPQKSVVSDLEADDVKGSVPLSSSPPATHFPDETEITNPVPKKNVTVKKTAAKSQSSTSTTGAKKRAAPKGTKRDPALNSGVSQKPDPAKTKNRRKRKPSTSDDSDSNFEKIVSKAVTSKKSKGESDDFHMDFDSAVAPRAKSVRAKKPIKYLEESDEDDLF
In short: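 Supercoiled pUC19 (100 ng) with 4 units recombinant human topo IIα (p170) in relaxation buffer, ± compound at 50 or 100 µM or m-AMSA control, 30 min at 37 °C; stopped with 1% SDS, proteinase K digested; products resolved by agarose gel, ethidium bromide stained, imaged under UV.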

HT-29 [4] = test: Cell cycle arrest in human HT-29 cells assessed as accumulation at S phase at 1.25 nM after 24 hrs by propidium iodide staining-based flow cytometric method (reference value: 17.2 +/- 1.2%)
HT-29 [5] = test: Cell cycle arrest in human HT-29 cells assessed as accumulation at sub-G1 phase at 1.25 nM after 24 hrs by propidium iodide staining-based flow cytometric method (reference value: 3.5 +/- 0.7%)
HT-29 [6] = test: Cell cycle arrest in human HT-29 cells assessed as accumulation at G1 phase at 1.25 nM after 24 hrs by propidium iodide staining-based flow cytometric method (reference value: 46.1 +/- 2.1%)
HT-29 [7] = test: Cell cycle arrest in human HT-29 cells assessed as accumulation at G2/M phase at 1.25 nM after 24 hrs by propidium iodide staining-based flow cytometric method (reference value: 32.5 +/- 2.3%)
[8] = Binding affinity to DNA (unknown origin)
HT-29 [9] = test: Cell cycle arrest in human HT-29 cells assessed as accumulation at G1 phase at 10 uM after 24 hrs by propidium iodide staining-based flow cytometric method (reference value: 46.1 +/- 2.1%); assay type: functional
HT-29 [10] = test: Cell cycle arrest in human HT-29 cells assessed as accumulation at S phase at 30 uM after 24 hrs by propidium iodide staining-based flow cytometric method (reference value: 17.2 +/- 1.2%); assay type: functional
Calf thymus DNA [11] = test: Binding affinity to calf thymus DNA assessed as hyperchromicity after 10 mins by UV-visible absorption assay; assay type: nucleic-acid assay; conditions: Bos taurus
In short: (§1)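 ctDNA in Tris-HCl (0.01 M, pH 7.6), sonicated 5 min; concentration from ε260 6600 M⁻¹ cm⁻¹, as base-pair equivalents. Ligand from 1 mM DMSO stock diluted in buffer (10–80 μM), titrated with increasing ctDNA, stirred 10 min at room temperature, UV-vis read in 1 cm quartz cuvette; hyperchromicity with 100 µM ctDNA versus free ligand; Kb by curve fitting.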

HT-29 [12] = test: Induction of apoptosis in human HT-29 cells after 24 hrs by annexin-V-PE/7-AAD staining-based flow cytometry; assay type: functional, cell-based
In short: (§2)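 HT-29 seeded 2×10^5 cells/well, 24 h; treated 24 h at 5–50 μM (vehicle DMSO 0.1%); trypsinized, 1×10^5 cells in PBS plus binding buffer with annexin-V-PE and 7-AAD, 20 min dark, room temperature; 5000 events per experiment by flow cytometry; mean ± SE, two independent experiments in triplicate; ANOVA/Tukey.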

Calf thymus DNA [13] = test: Binding affinity to calf thymus DNA assessed as hyperchromicity at 100 uM after 10 mins by UV-visible absorption assay relative to control; assay type: nucleic-acid assay; conditions: Bos taurus; in short: as §1
HT-29 [14] = test: Cell cycle arrest in human HT-29 cells assessed as accumulation at G2/M phase at 5 uM after 24 hrs by propidium iodide staining-based flow cytometric method (reference value: 32.5 +/- 2.3%); assay type: functional
HT-29 [15] = test: Cell cycle arrest in human HT-29 cells assessed as accumulation at G1 phase at 30 uM after 24 hrs by propidium iodide staining-based flow cytometric method (reference value: 46.1 +/- 2.1%); assay type: functional
Calf thymus DNA [16] = test: Binding affinity to calf thymus DNA at 15 uM by fluorescence spectra analysis; assay type: nucleic-acid assay; conditions: Bos taurus
In short: (§3)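 Fluorescence of 15 μM ligand in 0.01 M Tris, pH 7.6, 25 °C, 1 cm quartz cuvette; excitation 335 nm, emission 435 nm (spectra 370–700 nm); ctDNA (0–100 μM) added stepwise into the cell; quenching analysed by Stern-Volmer plot to give Ksv.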

HT-29 [17] = test: Cell cycle arrest in human HT-29 cells assessed as accumulation at S phase at 5 uM after 24 hrs by propidium iodide staining-based flow cytometric method (reference value: 17.2 +/- 1.2%); assay type: functional
HT-29 [18] = test: Cell cycle arrest in human HT-29 cells assessed as accumulation at G2/M phase at 30 uM after 24 hrs by propidium iodide staining-based flow cytometric method (reference value: 32.5 +/- 2.3%); assay type: functional
HT-29 [19] = test: Cell cycle arrest in human HT-29 cells assessed as accumulation at sub-G1 phase at 10 uM after 24 hrs by propidium iodide staining-based flow cytometric method (reference value: 3.5 +/- 0.7%); assay type: functional
Calf thymus DNA [20] = test: Binding affinity to calf thymus DNA assessed as maximum absorption peak at 10 to 80 uM after 10 mins by UV-visible absorption assay (reference value: 334 nm); assay type: nucleic-acid assay; conditions: Bos taurus; in short: as §1
HT-29 [21] = test: Cell cycle arrest in human HT-29 cells assessed as accumulation at sub-G1 phase at 5 uM after 24 hrs by propidium iodide staining-based flow cytometric method (reference value: 3.5 +/- 0.7%); assay type: functional
HT-29 [22] = test: Cell cycle arrest in human HT-29 cells assessed as accumulation at G1 phase at 5 uM after 24 hrs by propidium iodide staining-based flow cytometric method (reference value: 46.1 +/- 2.1%); assay type: functional
HT-29 [23] = test: Cell cycle arrest in human HT-29 cells assessed as accumulation at S phase at 10 uM after 24 hrs by propidium iodide staining-based flow cytometric method (reference value: 17.2 +/- 1.2%); assay type: functional
HT-29 [24] = test: Cell cycle arrest in human HT-29 cells assessed as accumulation at sub-G1 phase at 30 uM after 24 hrs by propidium iodide staining-based flow cytometric method (reference value: 3.5 +/- 0.7%); assay type: functional
HT-29 [25] = test: Induction of apoptosis in human HT-29 cells assessed as increase in cell subpopulation with phosphatidylserine externalization at 5 uM after 24 hrs by annexin-V-PE/7-AAD staining-based flow cytometry; assay type: functional; in short: as §2
Calf thymus DNA [26] = test: Binding affinity to calf thymus DNA by fluorescence spectra analysis; assay type: nucleic-acid assay; conditions: Bos taurus; in short: as §3
HT-29 [27] = test: Cell cycle arrest in human HT-29 cells assessed as accumulation at G2/M phase at 10 uM after 24 hrs by propidium iodide staining-based flow cytometric method (reference value: 32.5 +/- 2.3%); assay type: functional

Row | SMILES | GI50 (K562) | GI50 (HT-29 [1]) | GI50 (NCI/ADR-RES) | GI50 (786-0) | GI50 (U-251) | GI50 (MCF7) | GI50 (NCI-H460) | GI50 (OVCAR-3) | GI50 at 48 h [2] | other results
1 | O=C1CS/C(=N/N=C/c2c[nH]c3ccc(Br)cc23)N1c1cccc2ccccc12 | > 100000 nM | 27.3 µM | 12.4 µM | 29.1 µM | 48.8 µM | 6.06 µM | > 100 µM | 5.12 µM | 6.23 µM | 
2 | S=C(NCCc1ccccc1)N/N=C/c1c[nH]c2ccc(Br)cc12 | 2120 nM | 7.87 µM | 7.14 µM | 7.58 µM | 7.49 µM | 6.81 µM | 8.48 µM | 8.22 µM | 7.85 µM | 
3 | S=C(N/N=C/c1c[nH]c2ccc(Br)cc12)Nc1cccc2ccccc12 | 5290 nM | 6.56 µM | 6.18 µM | 6.56 µM | 7.32 µM | 0.95 µM | 6.99 µM | 1.6 µM | 6.15 µM | 
4 | COc1cc(NS(C)(=O)=O)ccc1Nc1c2ccccc2nc2ccccc12 |  |  |  |  |  |  |  |  |  | inhibition [3]: Active
5 | COc1cc2c(c(OC)c1OC)-c1ccc(OC)c(=O)cc1[C@@H](NC(C)=O)CC2 [COLCHICINE] |  |  |  |  |  |  |  |  |  | Activity (HT-29 [4]): 5.9%; Activity (HT-29 [5]): 3.5%; Activity (HT-29 [6]): 14.6%; Activity (HT-29 [7]): 76%
6 | Cc1ccc(NC(=S)N/N=C/c2c[nH]c3ccccc23)cc1 | 160 nM | 1.45 µM | 1.46 µM | 3.99 µM | 8.11 µM | 2.52 µM | 11.7 µM | 3.88 µM | 0.99 µM | 
7 | S=C(NCCc1ccccc1)N/N=C/c1c[nH]c2ccccc12 | 170 nM | > 100 µM | 38.7 µM | 76.3 µM | 77.9 µM | 15.5 µM | > 100 µM | > 100 µM | > 100 µM | 
8 | COc1cccc2c1C(=O)c1c(O)c3c(c(O)c1C2=O)C[C@@](O)(C(=O)CO)C[C@@H]3O[C@H]1C[C@H](N)[C@H](O)[C@H](C)O1 [DOXORUBICIN] | 930 nM | 0.23 µM | 0.77 µM | 0.11 µM | 0.14 µM | 0.07 µM | 0.09 µM | 0.22 µM | 0.2 µM | 
9 | Cc1ccc(N2C(=O)CS/C2=N/N=C/c2c[nH]c3ccc(Br)cc23)cc1 | 10 nM | > 100 µM | 64.6 µM | 39.9 µM | 54.7 µM | 59.5 µM | 96.6 µM | 98.5 µM | 54 µM | 
10 | S=C(N/N=C/c1c2ccccc2nc2ccccc12)Nc1cccc2ccccc12 |  |  |  |  |  |  |  |  |  | Kb [8]: 8.47 ×10⁵ /M
11 | O=C1CS/C(=N/N=C/c2c[nH]c3ccccc23)N1c1cccc2ccccc12 | > 100000 nM | 96.9 µM | 38.6 µM | 62.1 µM | 72.5 µM | 34.9 µM | > 100 µM | 25.7 µM | 63 µM | 
12 | S=C(N/N=C/c1c[nH]c2ccccc12)Nc1cccc2ccccc12 | 10 nM | 0.01 µM | 6.48 µM | 0.25 µM | 0.92 µM | 0.25 µM | 0.38 µM | 0.21 µM | 0.59 µM | Activity (HT-29 [9]): 26.7%; Activity (HT-29 [10]): 7.3%; Kb (Calf thymus DNA [11]): 4.3 ×10⁴ /M; Activity (HT-29 [12]): Dose-dependent effect; Activity (Calf thymus DNA [13]): 13%; Activity (HT-29 [14]): 80.5%; inhibition [3]: Active; Activity (HT-29 [15]): 34.9%; Activity (Calf thymus DNA [16]): Active; Activity (HT-29 [17]): 6.8%; Activity (HT-29 [18]): 53.1%; Activity (HT-29 [19]): 1.6%; Activity (Calf thymus DNA [20]): 334 nm; Activity (HT-29 [21]): 2%; Activity (HT-29 [22]): 10.7%; Activity (HT-29 [23]): 5.5%; Activity (HT-29 [24]): 4.8%; Activity (HT-29 [25]): 12.6%; KSV (Calf thymus DNA [26]): 1.19 ×10³ /M; Activity (HT-29 [27]): 66.2%
13 | Cc1ccc(N2C(=O)CS/C2=N/N=C/c2c[nH]c3ccccc23)cc1 | > 100000 nM | > 100 µM | > 100 µM | 79.1 µM | 90.2 µM | > 100 µM | > 100 µM | > 100 µM | > 100 µM | 

From ChEMBL document CHEMBL4138095, “Thiosemicarbazones and 4-thiazolidinones indole-based derivatives: Synthesis, evaluation of antiproliferative activity, cell death mechanisms and topoisomerase inhibition assay” (Eur J Med Chem, 2017)
